{"source": "ChEMBL document CHEMBL1909525", "about": "“Synthesis and anticonvulsant activity of novel 2,6-diketopiperazine derivatives. Part 1: perhydropyrrole[1,2-a]pyrazines” (Eur J Med Chem, 2011)", "key": {"Mus musculus [1]": {"tested_on": "Mus musculus", "test": "Anticonvulsant activity in ip dosed albino Carworth Farms No.1 mouse assessed as protection against maximal electroshock-induced seizure after 0.25 hrs", "assay_type": "functional", "settings": "albino Carworth Farms No.1, ip", "in_short": "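Mouse quantification at the time of peak effect, compound given i.p. in 0.5% methylcellulose. Groups of at least eight mice received varied doses until at least two points fell between 100 and 0% response. ED50 (MES, scMET) and TD50 (rotorod) with 95% CI by probit analysis (Finney). PI = TD50/ED50 MES.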"}, "[2]": {"test": "Neurotoxicity in ip dosed albino Carworth Farms No.1 mouse assessed as motor impairment after 0.25 hrs by rotarod test", "assay_type": "toxicity, organism-based", "settings": "Carworth Farms No.1 (albino), in vivo", "in_short": "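Mouse quantification at the time of peak effect, compound given i.p. in 0.5% methylcellulose. Groups of at least eight mice received varied doses until at least two points fell between 100 and 0% response. PI = TD50/ED50 MES.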"}, "Mus musculus [3]": {"tested_on": "Mus musculus", "test": "Anticonvulsant activity in ip dosed albino Carworth Farms No.1 mouse assessed as time needs to show peak effect for electric-current for 3 secs-induced seizure after 0.25 hrs by 6Hz minimal clonic seizure test", "assay_type": "functional"}, "Mus musculus [4]": {"tested_on": "Mus musculus", "test": "Anticonvulsant activity in ip dosed albino Carworth Farms No.1 mouse assessed as protection against electric-current for 3 secs-induced seizure after 0.25 hrs by 6Hz minimal clonic seizure test", "assay_type": "functional", "settings": "albino Carworth Farms No.1, ip"}, "Rattus norvegicus [5]": {"tested_on": "Rattus norvegicus", "test": "Anticonvulsant activity in po dosed albino Sprague-Dawley rat assessed as protection against maximal electroshock-induced seizure after 0.25 hrs", "assay_type": "functional", "in_short": "(§1)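 Rats dosed orally, compound in 0.5% methylcellulose. MES at 150 mA, 60 Hz, 0.2 s; scMET with pentylenetetrazole 70 mg/kg s.c. plus 30 min observation; rotorod for toxicity.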"}, "[6]": {"test": "Neurotoxicity in po dosed albino Sprague-Dawley rat assessed as motor impairment after 0.25 hrs by rotarod test", "assay_type": "toxicity, organism-based", "settings": "in vivo", "in_short": "as §1"}, "Rattus norvegicus [7]": {"tested_on": "Rattus norvegicus", "test": "Anticonvulsant activity in po dosed Sprague-Dawley rat assessed as time needs to show peak effect for protection against subcutaneous metrazol-induced seizure after 0.25 hrs", "assay_type": "functional", "in_short": "as §1"}, "Mus musculus [8]": {"tested_on": "Mus musculus", "test": "Anticonvulsant activity in ip dosed albino Carworth Farms No.1 mouse assessed as time needs to show peak effect for protection against subcutaneous metrazol-induced seizure", "assay_type": "functional"}, "Mus musculus [9]": {"tested_on": "Mus musculus", "test": "Anticonvulsant activity in albino Carworth Farms No.1 mouse assessed as protection against maximal electroshock-induced seizure at 300 mg/kg, ip after 4 hrs", "assay_type": "functional, organism-based", "design": "dose 300 mg/kg", "in_short": "(§2)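 Mouse MES test with compound given i.p. (30, 100 or 300 mg/kg) in 0.5% methylcellulose; tested at 0.5 and 4 h. Corneal stimulus of 50 mA at 60 Hz for 0.2 s, electrodes primed with 0.5% butacaine in 0.9% NaCl. Protection is abolition of hindlimb tonic extension; scored as protected/tested.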"}, "Mus musculus [10]": {"tested_on": "Mus musculus", "test": "Neurotoxicity in albino Carworth Farms No.1 mouse assessed as motor impairment at 100 mg/kg, ip after 0.5 hrs by rotarod test", "assay_type": "toxicity, organism-based", "design": "dose 100 mg/kg, route intraperitoneal", "settings": "in vivo", "in_short": "(§3)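 Rotorod neurotoxicity in mice at 6 r.p.m. Compound given i.p. (30, 100, 300 mg/kg) in 0.5% methylcellulose; tested at 30 min and 4 h. Impairment is inability to keep equilibrium on the rod for a given time; scored as impaired/tested.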"}, "Mus musculus [11]": {"tested_on": "Mus musculus", "test": "Toxicity in albino Carworth Farms No.1 mouse maximal electroshock-induced seizure model assessed as death following tonic extension at 30 mg/kg, ip after 0.5 hrs", "assay_type": "organism-based", "design": "dose 30 mg/kg, route intraperitoneal", "settings": "in vivo", "in_short": "(§4)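 Mice (18–25 g) were given 30, 100 or 300 mg/kg i.p. in 0.5% (v/v) aqueous methylcellulose. They were tested at 30 min and 4 h with a corneal electroshock (50 mA, 60 Hz, 0.2 s) through electrodes wetted with 0.5% butacaine hemisulphate in 0.9% NaCl. Protection was abolition of hindlimb tonic extension; death following tonic extension was noted per animals tested.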"}, "Mus musculus [12]": {"tested_on": "Mus musculus", "test": "Anticonvulsant activity in albino Carworth Farms No.1 mouse assessed as protection against maximal electroshock-induced seizure at 30 mg/kg, ip after 4 hrs", "assay_type": "functional, organism-based", "design": "dose 30 mg/kg", "in_short": "as §2"}, "Mus musculus [13]": {"tested_on": "Mus musculus", "test": "Neurotoxicity in albino Carworth Farms No.1 mouse assessed as motor impairment at 300 mg/kg, ip after 4 hrs by rotarod test", "assay_type": "toxicity, organism-based", "design": "dose 300 mg/kg, route intraperitoneal", "settings": "in vivo", "in_short": "as §3"}, "Mus musculus [14]": {"tested_on": "Mus musculus", "test": "Anticonvulsant activity in albino Carworth Farms No.1 mouse assessed as protection against maximal electroshock-induced seizure at 30 mg/kg, ip after 0.5 hrs", "assay_type": "functional, organism-based", "design": "dose 30 mg/kg", "in_short": "as §2"}, "Mus musculus [15]": {"tested_on": "Mus musculus", "test": "Neurotoxicity in albino Carworth Farms No.1 mouse assessed as motor impairment at 30 mg/kg, ip after 4 hrs by rotarod test", "assay_type": "toxicity, organism-based", "design": "dose 30 mg/kg, route intraperitoneal", "settings": "in vivo", "in_short": "as §3"}, "Mus musculus [16]": {"tested_on": "Mus musculus", "test": "Anticonvulsant activity in albino Carworth Farms No.1 mouse assessed as protection against maximal electroshock-induced seizure at 300 mg/kg, ip after 0.5 hrs", "assay_type": "functional, organism-based", "design": "dose 300 mg/kg", "in_short": "as §2"}, "Mus musculus [17]": {"tested_on": "Mus musculus", "test": "Neurotoxicity in albino Carworth Farms No.1 mouse assessed as motor impairment at 30 mg/kg, ip after 0.5 hrs by rotarod test", "assay_type": "toxicity, organism-based", "design": "dose 30 mg/kg, route intraperitoneal", "settings": "in vivo", "in_short": "as §3"}, "Mus musculus [18]": {"tested_on": "Mus musculus", "test": "Anticonvulsant activity in albino Carworth Farms No.1 mouse assessed as protection against maximal electroshock-induced seizure at 100 mg/kg, ip after 0.5 hrs", "assay_type": "functional, organism-based", "design": "dose 100 mg/kg", "in_short": "as §2"}, "Mus musculus [19]": {"tested_on": "Mus musculus", "test": "Anticonvulsant activity in albino Carworth Farms No.1 mouse assessed as protection against subcutaneous metrazol-induced seizure at 100 mg/kg, ip after 4 hrs", "assay_type": "functional, organism-based", "design": "dose 100 mg/kg", "in_short": "(§5)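 Mouse scMET test. Compound given i.p. (30, 100 or 300 mg/kg) in 0.5% methylcellulose. Pentylenetetrazole 85 mg/kg (CD97) given s.c. at 0.5 or 4 h, then mice observed for 30 min. Protection is absence of clonic spasms; scored as protected/tested.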"}, "Mus musculus [20]": {"tested_on": "Mus musculus", "test": "Neurotoxicity in albino Carworth Farms No.1 mouse assessed as motor impairment at 100 mg/kg, ip after 4 hrs by rotarod test", "assay_type": "toxicity, organism-based", "design": "dose 100 mg/kg, route intraperitoneal", "settings": "in vivo", "in_short": "as §3"}, "Mus musculus [21]": {"tested_on": "Mus musculus", "test": "Anticonvulsant activity in albino Carworth Farms No.1 mouse assessed as protection against subcutaneous metrazol-induced seizure at 300 mg/kg, ip after 0.5 hrs", "assay_type": "functional, organism-based", "design": "dose 300 mg/kg", "in_short": "as §5"}, "Mus musculus [22]": {"tested_on": "Mus musculus", "test": "Anticonvulsant activity in albino Carworth Farms No.1 mouse assessed as protection against subcutaneous metrazol-induced seizure at 100 mg/kg, ip after 0.5 hrs", "assay_type": "functional, organism-based", "design": "dose 100 mg/kg", "in_short": "as §5"}, "Mus musculus [23]": {"tested_on": "Mus musculus", "test": "Anticonvulsant activity in albino Carworth Farms No.1 mouse assessed as protection against subcutaneous metrazol-induced seizure at 300 mg/kg, ip after 4 hrs", "assay_type": "functional, organism-based", "design": "dose 300 mg/kg", "in_short": "as §5"}, "Mus musculus [24]": {"tested_on": "Mus musculus", "test": "Toxicity in albino Carworth Farms No.1 mouse maximal electroshock-induced seizure model assessed as death following tonic extension at 100 mg/kg, ip after 4 hrs", "assay_type": "organism-based", "design": "dose 100 mg/kg, route intraperitoneal", "settings": "in vivo", "in_short": "as §4"}, "Mus musculus [25]": {"tested_on": "Mus musculus", "test": "Anticonvulsant activity in albino Carworth Farms No.1 mouse assessed as protection against subcutaneous metrazol-induced seizure at 30 mg/kg, ip after 4 hrs", "assay_type": "functional, organism-based", "design": "dose 30 mg/kg", "in_short": "as §5"}, "Mus musculus [26]": {"tested_on": "Mus musculus", "test": "Anticonvulsant activity in albino Carworth Farms No.1 mouse assessed as protection against maximal electroshock-induced seizure at 100 mg/kg, ip after 4 hrs", "assay_type": "functional, organism-based", "design": "dose 100 mg/kg", "in_short": "as §2"}, "Mus musculus [27]": {"tested_on": "Mus musculus", "test": "Anticonvulsant activity in albino Carworth Farms No.1 mouse assessed as protection against subcutaneous metrazol-induced seizure at 30 mg/kg, ip after 0.5 hrs", "assay_type": "functional, organism-based", "design": "dose 30 mg/kg", "in_short": "as §5"}, "Mus musculus [28]": {"tested_on": "Mus musculus", "test": "Neurotoxicity in albino Carworth Farms No.1 mouse assessed as motor impairment at 300 mg/kg, ip after 0.5 hrs by rotarod test", "assay_type": "toxicity, organism-based", "design": "dose 300 mg/kg, route intraperitoneal", "settings": "in vivo", "in_short": "as §3"}}, "note": "Calls of active or inactive are those of the source. No cut-off for these calls is given here."}
{"smiles": "CCC1(C)CC(=O)NC1=O", "note": "(stereo not drawn) [ETHOSUXIMIDE]", "values": [{"measurement": "ED50", "setting": "Mus musculus [1]", "result": "> 500", "unit": "mg/kg"}, {"measurement": "TD50 at 0.25 h", "setting": "[2]", "result": 341, "unit": "mg/kg"}, {"measurement": "Time", "setting": "Mus musculus [3]", "result": 0.25, "unit": "h"}, {"measurement": "ED50", "setting": "Mus musculus [4]", "result": 167, "unit": "mg/kg"}, {"measurement": "ED50", "setting": "Rattus norvegicus [5]", "result": "> 500", "unit": "mg/kg"}, {"measurement": "TD50 at 0.25 h", "setting": "[6]", "result": "> 500", "unit": "mg/kg"}, {"measurement": "Time", "setting": "Rattus norvegicus [7]", "result": 0.25, "unit": "h"}, {"measurement": "Time", "setting": "Mus musculus [8]", "result": 0.25, "unit": "h"}]}
{"smiles": "C[C@H]1C(=O)NC(=O)[C@@H]2CCCN12", "values": [{"measurement": "Activity", "setting": "Mus musculus [9]", "result": "inactive"}, {"measurement": "Activity", "setting": "Mus musculus [10]", "result": "Non-toxic"}, {"measurement": "Activity", "setting": "Mus musculus [11]", "result": "Toxic"}, {"measurement": "Activity", "setting": "Mus musculus [12]", "result": "inactive"}, {"measurement": "Activity", "setting": "Mus musculus [13]", "result": "Non-toxic"}, {"measurement": "Activity", "setting": "Mus musculus [14]", "result": "inactive"}, {"measurement": "Activity", "setting": "Mus musculus [15]", "result": "Non-toxic"}, {"measurement": "Activity", "setting": "Mus musculus [16]", "result": "inactive"}, {"measurement": "Activity", "setting": "Mus musculus [17]", "result": "Non-toxic"}, {"measurement": "Activity", "setting": "Mus musculus [18]", "result": "inactive"}, {"measurement": "Activity", "setting": "Mus musculus [19]", "result": "inactive"}, {"measurement": "Activity", "setting": "Mus musculus [20]", "result": "Toxic"}, {"measurement": "Activity", "setting": "Mus musculus [21]", "result": "inactive"}, {"measurement": "Activity", "setting": "Mus musculus [22]", "result": "inactive"}, {"measurement": "Activity", "setting": "Mus musculus [23]", "result": "inactive"}, {"measurement": "Activity", "setting": "Mus musculus [24]", "result": "Toxic"}, {"measurement": "Activity", "setting": "Mus musculus [25]", "result": "inactive"}, {"measurement": "Activity", "setting": "Mus musculus [26]", "result": "inactive"}, {"measurement": "Activity", "setting": "Mus musculus [27]", "result": "inactive"}, {"measurement": "Activity", "setting": "Mus musculus [28]", "result": "Non-toxic"}]}
